A short description of data set [1]: Half life in rat liver microsomes at 1 uM by HPLC-MS/MS analysis in presence of NADPH. The class given is ADME. On the technique in general: Liver microsomes are vesicles of endoplasmic reticulum, rich in cytochrome P450 enzymes.
Data set [2] can be described thus: AUC (0 to infinity) in Sprague-Dawley rat at 20 mg/kg, po. Type of data set: ADME, organism-based. Also on record: dose 20 mg/kg, route oral, time infinity. To be noted: in vivo.
The nature of data set [3]: Cmax in Sprague-Dawley rat at 5 mg/kg, iv after 0.033 to 24 hrs. Type of data set: ADME, organism-based. Also on record: dose 5 mg/kg, route intravenous. As to conditions: in vivo.
Data set [4] addresses Histone acetyltransferase p300 (Homo sapiens) (UniProt Q09472). The experiment in a line: Binding affinity to human His6-tagged EP300 (A1040 to G1161 residues) expressed in Escherichia coli BL21(DE3) cells at 200 uM incubated for 30 mins by SYPRO orange staining based fluorescence thermal shift assay. Put shortly:
(§1)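 His6-tagged bromodomain constructs expressed in E. coli BL21(DE3) (grown at 25 °C to OD600 ~1.0, induced with 0.1 mM IPTG at 16 °C for 16 h). Purified by Ni affinity then gel filtration. Final 10 μM protein and 200 μM compound in 10 mM HEPES pH 7.5, 150 mM NaCl, DMSO ≤1%. SYPRO Orange 1:1000, 30 min on ice. Melt 30–75 °C at 0.3 °C/min. Triplicates. Tm from Boltzmann fit; ΔTm = Tm with minus without compound.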

Data set [5] in a line: Half life in Sprague-Dawley rat at 5 mg/kg, iv. The class given is ADME, organism-based. As to conditions: in vivo.
The nature of data set [6]: AUC (0 to t) in Sprague-Dawley rat at 20 mg/kg, po. As to conditions: in vivo. The class given is ADME, organism-based.
The nature of data set [7]: Half life in Sprague-Dawley rat at 20 mg/kg, po. The class given is ADME, organism-based. As to conditions: in vivo.
For data set [8], the target named is Histone-lysine N-methyltransferase ASH1L (Homo sapiens) (UniProt Q9NR48). The data set can be described thus: Binding affinity to human His6-tagged ASH1L (E2433 to E2564 residues) expressed in Escherichia coli BL21(DE3) cells at 200 uM incubated for 30 mins by SYPRO orange staining based fluorescence thermal shift assay. Put shortly: as §1
Data set [9] deals with T1, Bromodomain-containing protein 9 (Homo sapiens) (UniProt Q9H8M2).
T1 sequence (whole entry): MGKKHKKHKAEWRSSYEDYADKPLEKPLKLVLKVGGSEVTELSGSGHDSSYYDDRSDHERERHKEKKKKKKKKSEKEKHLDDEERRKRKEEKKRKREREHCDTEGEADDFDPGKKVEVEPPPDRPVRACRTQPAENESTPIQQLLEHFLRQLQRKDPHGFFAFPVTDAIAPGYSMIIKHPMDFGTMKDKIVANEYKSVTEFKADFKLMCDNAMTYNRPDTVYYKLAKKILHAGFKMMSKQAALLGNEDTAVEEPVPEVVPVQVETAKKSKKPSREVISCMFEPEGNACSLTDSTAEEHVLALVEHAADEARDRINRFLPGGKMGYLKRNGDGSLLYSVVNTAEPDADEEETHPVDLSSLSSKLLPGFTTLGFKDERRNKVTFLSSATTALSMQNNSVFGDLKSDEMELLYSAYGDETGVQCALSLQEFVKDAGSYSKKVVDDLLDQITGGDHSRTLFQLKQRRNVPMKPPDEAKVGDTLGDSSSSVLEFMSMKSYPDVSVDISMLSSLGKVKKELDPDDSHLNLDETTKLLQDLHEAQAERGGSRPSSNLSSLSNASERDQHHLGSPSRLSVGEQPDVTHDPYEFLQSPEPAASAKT
The experiment in a line: Binding affinity to human His6-tagged BRD9 (L14 to Q134 residues) expressed in Escherichia coli BL21(DE3) cells at 200 uM incubated for 30 mins by SYPRO orange staining based fluorescence thermal shift assay. Put shortly:
as §1

The nature of data set [10]: Oral bioavailability in Sprague-Dawley rat at 20 mg/kg, after 0.083 to 24 hrs. To be noted: in vivo. The class given is ADME, organism-based.
In data set [11] the target is CREB-binding protein (Homo sapiens) (UniProt Q92793). The experiment in a line: Binding affinity to human His6-tagged CREBBP (R1081 to G1197 residues) expressed in Escherichia coli BL21(DE3) cells at 200 uM incubated for 30 mins by SYPRO orange staining based fluorescence thermal shift assay. The gist of the method: as §1
The nature of data set [12]: Tmax in Sprague-Dawley rat at 20 mg/kg, po. To be noted: in vivo. The class given is ADME, organism-based.
The target of data set [13] is Transcription initiation factor TFIID subunit 1 (Homo sapiens) (UniProt P21675). The experiment in a line: Binding affinity to human His6-tagged TAF1 bromodomain 1 (R1377 to D1503 residues) expressed in Escherichia coli BL21(DE3) cells at 200 uM incubated for 30 mins by SYPRO orange staining based fluorescence thermal shift assay. Put shortly: as §1
Data set [14] can be described thus: Metabolic stability in rat liver microsomes assessed as parent compound remaining at 1 uM incubated for 40 mins by HPLC-MS/MS analysis in presence of NADPH. The class given is ADME. As to conditions: read-out: Stability.
A short description of data set [15]: Cmax in Sprague-Dawley rat at 20 mg/kg, po after 0.083 to 24 hrs. Type of data set: ADME, organism-based. To be noted: in vivo. Also on record: dose 20 mg/kg, route oral.
For data set [16], the system named is Rattus norvegicus. The experiment in a line: Apparent clearance during terminal phase in Sprague-Dawley rat at 5 mg/kg, iv. Type of data set: ADME, organism-based. To be noted: in vivo.
Data set [17] can be described thus: AUC (0 to infinity) in Sprague-Dawley rat at 30 mg/kg, po. Type of data set: ADME, organism-based. Also on record: dose 30 mg/kg, route oral, time infinity. To be noted: in vivo.
A short description of data set [18]: AUC (0 to t) in Sprague-Dawley rat at 30 mg/kg, po. The class given is ADME, organism-based. To be noted: in vivo.
A short description of data set [19]: Tmax in Sprague-Dawley rat at 30 mg/kg, po. The class given is ADME, organism-based. To be noted: in vivo.
Data set [20] is described as follows: Oral bioavailability in Sprague-Dawley rat at 30 mg/kg, after 0.083 to 24 hrs. The class given is ADME, organism-based. To be noted: in vivo.
Data set [21] in a line: Cmax in Sprague-Dawley rat at 30 mg/kg, po after 0.083 to 24 hrs. Type of data set: ADME, organism-based. Also on record: dose 30 mg/kg, route oral. To be noted: in vivo.
The nature of data set [22]: Efflux ratio of apparent permeability from basolateral to apical side over apical to basolateral side in human Caco2 cells at 10 uM incubated for 1 hr by HPLC-MS/MS analysis. Type of data set: ADME, cell-based. To be noted: Caco-2. A general note: Caco-2 cells form a polarised layer with tight junctions and transporters.
Data set [23] is described as follows: Half life in Sprague-Dawley rat at 30 mg/kg, po. Type of data set: ADME, organism-based. As to conditions: in vivo.

This note sets out measurements from ChEMBL document CHEMBL3779865, “Discovery of Benzo[cd]indol-2(1H)-ones as Potent and Specific BET Bromodomain Inhibitors: Structure-Based Virtual Screening, Optimization, and Biological Evaluation” (J Med Chem, 2016).

By half-life is commonly meant the time needed for the level to fall by half in the phase considered. Usually AUC(0-inf) stands for the area under the concentration-time curve extrapolated to infinity. A high value points to more exposure. By Cmax is commonly meant the peak of the concentration-time curve. Usually ΔTm stands for the change in melting temperature against a reference sample. As usually defined, the AUC(0-t) is the area under the concentration-time curve up to a stated or last time point. Low readings indicate less exposure, high ones more exposure. For orientation: bioavailability means the share of a dose that reaches the circulation, judged against a reference dose that is usually intravenous. Low readings indicate poor availability, high ones good availability. As usually defined, the Tmax is the time from dosing to the highest level. What is called efflux ratio is the permeability from basolateral to apical divided by that in the opposite direction, in the common usage.

Sequence of CREB-binding protein (Homo sapiens) (Q92793 2-2442 limits assumed): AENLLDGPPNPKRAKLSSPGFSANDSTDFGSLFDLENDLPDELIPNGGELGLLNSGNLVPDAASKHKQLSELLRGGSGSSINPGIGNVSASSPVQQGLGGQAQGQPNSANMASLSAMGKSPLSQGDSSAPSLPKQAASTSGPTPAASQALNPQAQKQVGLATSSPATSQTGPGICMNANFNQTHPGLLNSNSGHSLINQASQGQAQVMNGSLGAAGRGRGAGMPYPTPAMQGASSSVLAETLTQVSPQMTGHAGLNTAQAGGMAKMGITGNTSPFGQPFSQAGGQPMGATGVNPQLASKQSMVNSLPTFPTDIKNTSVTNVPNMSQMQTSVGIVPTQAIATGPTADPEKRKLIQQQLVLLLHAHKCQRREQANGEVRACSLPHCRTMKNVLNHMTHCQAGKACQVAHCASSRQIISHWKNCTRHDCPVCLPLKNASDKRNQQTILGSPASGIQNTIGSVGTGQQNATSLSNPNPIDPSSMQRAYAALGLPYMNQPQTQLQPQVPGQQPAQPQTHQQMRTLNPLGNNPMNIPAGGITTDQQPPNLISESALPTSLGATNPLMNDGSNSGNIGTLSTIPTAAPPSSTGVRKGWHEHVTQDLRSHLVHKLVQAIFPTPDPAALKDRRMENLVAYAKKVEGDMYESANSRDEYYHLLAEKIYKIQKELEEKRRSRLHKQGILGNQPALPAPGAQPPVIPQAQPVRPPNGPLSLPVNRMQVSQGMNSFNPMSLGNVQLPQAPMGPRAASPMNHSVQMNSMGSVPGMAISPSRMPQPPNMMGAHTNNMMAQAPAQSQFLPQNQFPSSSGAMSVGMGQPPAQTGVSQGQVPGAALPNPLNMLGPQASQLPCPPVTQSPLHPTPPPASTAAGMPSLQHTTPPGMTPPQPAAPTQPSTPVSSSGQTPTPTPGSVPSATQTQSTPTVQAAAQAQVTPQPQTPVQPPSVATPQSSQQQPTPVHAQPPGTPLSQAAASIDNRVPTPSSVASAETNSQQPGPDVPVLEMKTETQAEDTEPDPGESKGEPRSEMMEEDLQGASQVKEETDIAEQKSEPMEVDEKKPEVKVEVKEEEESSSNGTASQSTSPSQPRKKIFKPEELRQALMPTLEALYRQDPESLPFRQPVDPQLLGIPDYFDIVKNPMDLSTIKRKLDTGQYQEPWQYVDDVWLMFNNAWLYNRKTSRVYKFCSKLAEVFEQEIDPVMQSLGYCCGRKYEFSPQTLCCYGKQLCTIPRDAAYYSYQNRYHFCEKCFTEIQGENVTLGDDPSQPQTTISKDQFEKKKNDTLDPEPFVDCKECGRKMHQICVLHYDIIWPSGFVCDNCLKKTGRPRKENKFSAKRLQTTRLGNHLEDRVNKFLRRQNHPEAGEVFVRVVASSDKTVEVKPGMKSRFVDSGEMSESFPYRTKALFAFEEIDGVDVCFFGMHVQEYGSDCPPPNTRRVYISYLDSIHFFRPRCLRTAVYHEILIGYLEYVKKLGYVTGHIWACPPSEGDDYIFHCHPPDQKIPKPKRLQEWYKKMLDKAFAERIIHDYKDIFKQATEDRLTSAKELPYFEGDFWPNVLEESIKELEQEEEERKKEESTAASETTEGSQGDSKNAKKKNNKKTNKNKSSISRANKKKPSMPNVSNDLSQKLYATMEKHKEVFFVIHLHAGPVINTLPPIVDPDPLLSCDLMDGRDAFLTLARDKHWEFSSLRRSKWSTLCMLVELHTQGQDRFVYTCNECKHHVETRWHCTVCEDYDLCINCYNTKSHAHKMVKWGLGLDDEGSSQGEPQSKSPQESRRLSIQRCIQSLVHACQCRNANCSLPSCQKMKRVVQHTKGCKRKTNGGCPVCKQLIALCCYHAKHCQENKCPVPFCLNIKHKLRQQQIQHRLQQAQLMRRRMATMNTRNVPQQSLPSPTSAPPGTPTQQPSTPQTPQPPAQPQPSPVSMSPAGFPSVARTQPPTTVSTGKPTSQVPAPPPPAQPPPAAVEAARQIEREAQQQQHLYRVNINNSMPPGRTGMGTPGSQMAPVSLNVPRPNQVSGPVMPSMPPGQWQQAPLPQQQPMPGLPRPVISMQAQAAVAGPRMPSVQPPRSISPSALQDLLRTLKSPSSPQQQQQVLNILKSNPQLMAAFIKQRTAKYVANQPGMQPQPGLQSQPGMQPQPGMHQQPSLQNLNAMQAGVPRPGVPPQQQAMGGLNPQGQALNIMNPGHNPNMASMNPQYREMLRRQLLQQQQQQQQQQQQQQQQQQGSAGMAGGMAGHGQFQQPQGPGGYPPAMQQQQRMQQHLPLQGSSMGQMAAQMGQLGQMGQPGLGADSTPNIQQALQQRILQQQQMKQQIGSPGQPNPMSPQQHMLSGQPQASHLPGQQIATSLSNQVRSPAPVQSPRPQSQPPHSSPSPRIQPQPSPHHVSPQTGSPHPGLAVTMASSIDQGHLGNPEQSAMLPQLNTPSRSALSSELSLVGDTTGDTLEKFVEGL
Sequence of Transcription initiation factor TFIID subunit 1 (Homo sapiens) (P21675 whole entry, the tested form may be a part): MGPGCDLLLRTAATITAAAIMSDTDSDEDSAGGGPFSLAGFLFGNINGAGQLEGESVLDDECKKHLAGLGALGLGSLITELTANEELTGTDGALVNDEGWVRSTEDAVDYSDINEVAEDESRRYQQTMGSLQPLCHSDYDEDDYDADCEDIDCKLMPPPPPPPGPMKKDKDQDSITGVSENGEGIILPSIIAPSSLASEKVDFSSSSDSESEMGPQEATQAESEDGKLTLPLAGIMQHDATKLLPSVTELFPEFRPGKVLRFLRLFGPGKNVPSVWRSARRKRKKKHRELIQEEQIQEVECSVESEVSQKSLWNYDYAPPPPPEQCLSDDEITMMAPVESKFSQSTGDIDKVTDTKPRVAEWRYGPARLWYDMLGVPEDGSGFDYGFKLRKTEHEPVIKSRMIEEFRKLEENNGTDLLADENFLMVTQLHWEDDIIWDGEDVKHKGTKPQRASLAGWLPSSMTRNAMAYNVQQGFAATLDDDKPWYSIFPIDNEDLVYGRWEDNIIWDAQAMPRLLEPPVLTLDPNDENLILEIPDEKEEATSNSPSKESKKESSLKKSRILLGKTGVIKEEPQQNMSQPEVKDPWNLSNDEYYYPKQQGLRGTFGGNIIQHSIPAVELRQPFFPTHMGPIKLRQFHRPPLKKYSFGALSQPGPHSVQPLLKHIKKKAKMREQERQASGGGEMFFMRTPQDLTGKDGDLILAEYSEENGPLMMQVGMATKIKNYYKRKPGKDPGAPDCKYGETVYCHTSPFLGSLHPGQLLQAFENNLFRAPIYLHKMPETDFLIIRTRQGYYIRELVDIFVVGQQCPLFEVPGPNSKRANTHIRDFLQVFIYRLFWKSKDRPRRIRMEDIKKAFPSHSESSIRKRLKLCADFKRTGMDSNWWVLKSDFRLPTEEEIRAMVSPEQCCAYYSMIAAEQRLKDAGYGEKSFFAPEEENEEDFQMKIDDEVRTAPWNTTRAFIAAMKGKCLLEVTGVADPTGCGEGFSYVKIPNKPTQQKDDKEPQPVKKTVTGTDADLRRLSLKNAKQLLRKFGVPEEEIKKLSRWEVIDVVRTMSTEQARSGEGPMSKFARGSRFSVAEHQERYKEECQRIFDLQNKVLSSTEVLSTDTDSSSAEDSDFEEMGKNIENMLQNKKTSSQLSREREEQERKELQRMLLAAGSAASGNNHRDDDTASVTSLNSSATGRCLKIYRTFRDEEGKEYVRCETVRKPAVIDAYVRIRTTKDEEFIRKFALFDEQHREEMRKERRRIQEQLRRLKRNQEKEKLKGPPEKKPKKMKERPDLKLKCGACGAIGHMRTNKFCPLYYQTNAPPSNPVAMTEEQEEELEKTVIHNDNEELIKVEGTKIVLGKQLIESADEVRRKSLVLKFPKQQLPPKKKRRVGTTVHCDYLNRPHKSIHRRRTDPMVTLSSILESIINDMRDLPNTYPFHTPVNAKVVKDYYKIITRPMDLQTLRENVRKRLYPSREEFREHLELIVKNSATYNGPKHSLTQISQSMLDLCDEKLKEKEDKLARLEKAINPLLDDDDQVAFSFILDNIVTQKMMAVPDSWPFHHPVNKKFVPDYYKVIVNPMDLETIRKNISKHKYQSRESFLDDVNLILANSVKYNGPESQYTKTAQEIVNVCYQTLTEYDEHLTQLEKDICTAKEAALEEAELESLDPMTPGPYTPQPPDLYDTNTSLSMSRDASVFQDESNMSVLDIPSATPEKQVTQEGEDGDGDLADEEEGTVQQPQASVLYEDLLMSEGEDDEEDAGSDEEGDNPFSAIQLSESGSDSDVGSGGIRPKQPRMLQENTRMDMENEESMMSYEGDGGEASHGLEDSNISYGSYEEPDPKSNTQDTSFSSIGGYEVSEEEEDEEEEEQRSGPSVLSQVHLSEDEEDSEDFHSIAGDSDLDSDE

Consider `CCN1C(=O)c2cccc3c(NS(=O)(=O)c4cc(Br)ccc4OC)ccc1c23`, for which the half-life at 1 µM in data set [1] came to 32.4 min. The compound further showed an AUC(0-inf) in data set [2] of 2210 ng·h/mL. Besides, the Cmax in [3] stood at 2170 ng/mL; in [15], 516 ng/mL. The ΔTm was 3.5 °C in data set [4]; -1.1 °C in [8]; 2.3 °C in data set [9]; 3.5 °C in data set [11]; -0.1 °C in [13]. Besides, the half-life in data set [5] is 58.8 min; in data set [7], 237 min. In addition, the AUC(0-t) in data set [6] came out at 2200 ng·h/mL. In data set [10], the bioavailability came out at 76.8%. Further, the Tmax in [12] is 25.2 min. Besides, in data set [14], the remaining at 40 min, 1 µM was determined as 57.2%.

As for `CCN1C(=O)c2cccc3c(S(=O)(=O)NC4CCCCC4)ccc1c23`, the CLz/F in data set [16] worked out at 102 mL/min/kg. In addition, the half-life at 1 µM in data set [1] was 4.3 min. Further, the AUC(0-inf) in data set [17] came to 85.6 ng·h/mL. For the same compound, the Cmax in data set [3] was determined as 875 ng/mL; in [21], 37.3 ng/mL. Besides, the ΔTm in [4] is 2.4 °C; in data set [8] it was 0.8 °C; in data set [9], -0.2 °C; in data set [11], 1.8 °C; in [13] it was 0.2 °C. The same compound registered an AUC(0-t) in [18] of 80.3 ng·h/mL. Moreover, the half-life in data set [5] is 67.8 min; in data set [23], 104 min. Further, the Tmax in data set [19] came out at 25.2 min. The bioavailability in data set [20] turned out to be 1.7%. Also, the efflux ratio at 1 h, 10 µM in data set [22] came out at 1.3. In data set [14], the remaining at 40 min, 1 µM was determined as 4.5%.
